Active and inactive are the calls of the source. The calls are words filed in the database; no cut-off is given here.
Columns and labels:
P2Y purinoceptor 1 [1] = target: P2Y purinoceptor 1 (Meleagris gallopavo, UniProt P49652); experiment: Activation of Purinoceptor P2Y1-mediated phospholipase C in turkey erythrocyte membranes; format: cell membranes
Method in brief: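 Turkey erythrocytes labelled 18–24 h at 37 °C with 2-[3H]myo-inositol in inositol-free DMEM. Total [3H]inositol phosphates separated by anion exchange. EC50 from four-parameter logistic fit, at least three experiments.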

P2Y purinoceptor 1 [2] = target: T1, P2Y purinoceptor 1 (Homo sapiens, UniProt P47900); experiment: Accumulation of inositol phosphate in 1321N1 astrocytoma cells expressing human P2Y1 purinoceptor; format: cell-based
T1 sequence (P47900 whole entry): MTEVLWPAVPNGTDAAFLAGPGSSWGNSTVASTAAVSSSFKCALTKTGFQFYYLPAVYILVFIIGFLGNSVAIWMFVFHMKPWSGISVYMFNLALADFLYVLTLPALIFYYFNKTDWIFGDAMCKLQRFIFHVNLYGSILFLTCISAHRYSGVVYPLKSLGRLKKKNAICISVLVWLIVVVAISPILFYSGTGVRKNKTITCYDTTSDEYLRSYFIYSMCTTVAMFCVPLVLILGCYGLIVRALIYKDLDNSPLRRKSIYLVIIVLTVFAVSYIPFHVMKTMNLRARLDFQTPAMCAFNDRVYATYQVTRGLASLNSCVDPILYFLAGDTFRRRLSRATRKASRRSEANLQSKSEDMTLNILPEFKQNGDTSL
Method in brief: (§1)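 Inositol phosphate accumulation measured in 1321N1 human astrocytoma cells stably expressing human P2Y1, P2Y2, P2Y4 or P2Y11 receptor. Full concentration–effect curves, repeated in at least three separate experiments run in duplicate or triplicate. EC50 from four-parameter logistic fit. Relative efficacy (%) taken against a maximal effective concentration of UTP or UDP in the same experiment.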

[3] = target: T2, P2Y purinoceptor 11 (Homo sapiens) (UniProt Q96G91); experiment: Agonist activity by measuring inositol phosphate accumulation in 1321N1 human astrocytoma cells stably expressing human P2Y purinoceptor 11; No effect as either agonist or antagonist at 10 uM; format: functional; method in brief: as §1
T2 sequence (whole entry): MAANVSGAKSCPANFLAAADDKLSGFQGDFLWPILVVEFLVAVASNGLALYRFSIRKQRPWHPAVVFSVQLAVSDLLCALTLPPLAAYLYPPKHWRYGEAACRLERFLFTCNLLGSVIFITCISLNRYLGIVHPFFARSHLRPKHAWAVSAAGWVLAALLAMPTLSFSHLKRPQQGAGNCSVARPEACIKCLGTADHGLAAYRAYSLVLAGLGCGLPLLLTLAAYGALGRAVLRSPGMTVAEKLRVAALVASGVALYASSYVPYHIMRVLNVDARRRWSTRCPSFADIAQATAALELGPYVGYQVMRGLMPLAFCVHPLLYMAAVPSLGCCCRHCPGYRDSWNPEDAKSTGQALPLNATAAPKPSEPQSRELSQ

P2Y purinoceptor 2 [4] = target: T3, P2Y purinoceptor 2 (Homo sapiens, UniProt P41231); experiment: Agonist activity by measuring inositol phosphate accumulation in 1321N1 human astrocytoma cells stably expressing human P2Y purinoceptor 2; format: functional; method in brief: as §1
T3 sequence (P41231 whole entry): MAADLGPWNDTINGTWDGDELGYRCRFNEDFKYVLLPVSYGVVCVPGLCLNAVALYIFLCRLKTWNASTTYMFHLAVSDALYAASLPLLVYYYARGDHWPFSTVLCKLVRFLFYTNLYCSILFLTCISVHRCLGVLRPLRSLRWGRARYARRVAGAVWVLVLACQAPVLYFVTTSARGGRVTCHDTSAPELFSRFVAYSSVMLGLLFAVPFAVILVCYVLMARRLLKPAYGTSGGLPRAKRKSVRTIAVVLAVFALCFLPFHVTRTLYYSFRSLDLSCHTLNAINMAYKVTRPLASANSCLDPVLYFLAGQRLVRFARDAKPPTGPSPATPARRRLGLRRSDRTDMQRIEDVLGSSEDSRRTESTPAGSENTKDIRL

Rattus norvegicus = species: Rattus norvegicus; experiment: Hydrolysis rate of compound as substrate of purified recombinant rat Ecto-5'-nucleotidase; format: functional; parameters: scale not given: the % may be the effect or the level left
Method in brief: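 Purified baculovirus-expressed rat ecto-5′-nucleotidase (0.5 μg) incubated 10 min at 37 °C with 100 μM (final) substrate in Tris-buffered saline containing 0.4 mM MgCl2, pH 7.4. Reaction stopped with 5% TCA. Released inorganic phosphate measured by the Lanzetta method. Activity expressed relative to AMP (100%). Two experiments, each in duplicate.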

[5] = target: P2Y purinoceptor 1 (Meleagris gallopavo) (UniProt P49652); experiment: Agonist activity by measuring Purinoceptor P2Y1-promoted phospholipase C activity in turkey erythrocyte membranes; NE means no effect.; format: functional, cell membranes
P2Y purinoceptor 1 (Meleagris gallopavo), sequence (P49652 whole entry): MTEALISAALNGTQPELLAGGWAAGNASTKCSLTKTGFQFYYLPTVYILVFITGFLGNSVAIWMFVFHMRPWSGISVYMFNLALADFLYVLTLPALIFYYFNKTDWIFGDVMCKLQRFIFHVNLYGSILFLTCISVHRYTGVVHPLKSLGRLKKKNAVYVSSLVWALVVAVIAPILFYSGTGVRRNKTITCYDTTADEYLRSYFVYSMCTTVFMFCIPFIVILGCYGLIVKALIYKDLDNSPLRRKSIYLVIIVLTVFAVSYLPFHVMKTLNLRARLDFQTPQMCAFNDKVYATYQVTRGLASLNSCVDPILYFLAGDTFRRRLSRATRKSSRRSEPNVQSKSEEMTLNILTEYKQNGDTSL
Method in brief: (§2)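 Turkey erythrocytes labelled 18–24 h at 37 °C with 2-[3H]myo-inositol in inositol-free DMEM. Ghosts (about 175 μg protein) incubated 5 min at 30 °C in pH 7.0 Hepes/KCl buffer with EGTA, CaCl2 and MgSO4, plus 1 μM GTPγS and the agonist. Total [3H]inositol phosphates separated by anion exchange. EC50 from four-parameter logistic fit, at least three experiments.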

[6] = target: P2Y purinoceptor 1 (Meleagris gallopavo) (UniProt P49652); experiment: Agonist activity by measuring Purinoceptor P2Y1-promoted phospholipase C activity in turkey erythrocyte membranes; No effect as either agonist or antagonist at 10 uM; format: functional, cell membranes; method in brief: as §2
[7] = target: P2Y purinoceptor 4 (Homo sapiens) (UniProt P51582); experiment: Agonist activity by measuring inositol phosphate accumulation in 1321N1 human astrocytoma cells stably expressing human P2Y purinoceptor 4; No effect as either agonist or antagonist at 10 uM; format: functional; method in brief: as §1
P2Y purinoceptor 4 (Homo sapiens), sequence (P51582 whole entry): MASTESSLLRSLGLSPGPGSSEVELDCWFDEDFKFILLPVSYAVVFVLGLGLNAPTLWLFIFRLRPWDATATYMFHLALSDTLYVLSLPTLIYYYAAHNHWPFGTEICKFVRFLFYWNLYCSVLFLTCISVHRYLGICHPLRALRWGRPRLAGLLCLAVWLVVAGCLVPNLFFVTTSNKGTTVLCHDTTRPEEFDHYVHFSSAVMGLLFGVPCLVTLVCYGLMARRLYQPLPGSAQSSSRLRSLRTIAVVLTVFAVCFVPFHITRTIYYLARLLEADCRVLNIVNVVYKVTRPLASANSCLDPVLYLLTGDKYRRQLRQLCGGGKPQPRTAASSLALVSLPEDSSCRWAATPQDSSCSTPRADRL

[8] = target: T4, Ectonucleoside triphosphate diphosphohydrolase 1 (Rattus norvegicus) (UniProt P97687); experiment: Hydrolysis rate as substrate of rat Ectonucleoside triphosphate diphosphohydrolase 1 (NTPDase 1) (Ecto-apyrase); parameters: scale not given: the % may be the effect or the level left
T4 sequence (whole entry): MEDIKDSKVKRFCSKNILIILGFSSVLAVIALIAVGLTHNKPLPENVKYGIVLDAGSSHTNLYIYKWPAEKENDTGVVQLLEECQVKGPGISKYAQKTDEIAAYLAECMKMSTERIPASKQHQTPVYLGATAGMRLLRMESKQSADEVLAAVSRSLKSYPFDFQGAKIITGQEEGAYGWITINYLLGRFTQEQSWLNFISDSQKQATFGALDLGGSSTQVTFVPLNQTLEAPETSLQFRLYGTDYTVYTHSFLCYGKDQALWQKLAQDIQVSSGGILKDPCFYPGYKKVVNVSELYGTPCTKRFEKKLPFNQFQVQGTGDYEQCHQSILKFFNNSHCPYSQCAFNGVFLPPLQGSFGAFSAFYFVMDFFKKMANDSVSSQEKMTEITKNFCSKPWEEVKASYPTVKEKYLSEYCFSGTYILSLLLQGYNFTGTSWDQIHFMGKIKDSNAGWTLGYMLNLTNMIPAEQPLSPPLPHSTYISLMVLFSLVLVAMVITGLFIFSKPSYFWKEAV
Method in brief: (§3)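 Intact CHO cells stably expressing rat NTPDase1 or NTPDase2, seeded 24 h before assay. Incubated at 37 °C in Hepes-buffered saline, pH 7.4, with nucleotide substrate. Supernatant aliquots taken over time and analysed by HPLC at 260 nm. Rate expressed relative to ATP (100%). Nontransfected CHO cells served as control. Two experiments, each in duplicate.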

[9] = target: T5, Ectonucleoside triphosphate diphosphohydrolase 2 (Rattus norvegicus) (UniProt O35795); experiment: Hydrolysis rate as substrate of rat Ectonucleoside triphosphate diphosphohydrolase 2 (NTPDase 2) (Ecto-apyrase); parameters: scale not given: the % may be the effect or the level left; method in brief: as §3
T5 sequence (whole entry): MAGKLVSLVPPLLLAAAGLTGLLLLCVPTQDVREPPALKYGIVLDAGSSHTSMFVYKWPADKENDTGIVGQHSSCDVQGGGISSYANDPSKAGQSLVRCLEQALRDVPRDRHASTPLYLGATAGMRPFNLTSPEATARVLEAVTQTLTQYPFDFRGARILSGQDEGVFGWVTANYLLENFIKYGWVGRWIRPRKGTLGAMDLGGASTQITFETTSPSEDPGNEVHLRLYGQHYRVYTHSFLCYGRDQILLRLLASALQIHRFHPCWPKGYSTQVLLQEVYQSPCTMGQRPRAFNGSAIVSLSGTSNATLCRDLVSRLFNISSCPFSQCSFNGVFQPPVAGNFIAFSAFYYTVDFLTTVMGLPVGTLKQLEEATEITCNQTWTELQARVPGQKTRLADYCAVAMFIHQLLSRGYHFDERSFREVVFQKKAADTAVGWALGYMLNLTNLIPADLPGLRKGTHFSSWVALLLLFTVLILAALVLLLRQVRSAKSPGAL

[10] = target: P2Y purinoceptor 1 (Meleagris gallopavo) (UniProt P49652); experiment: Agonist activity by measuring Purinoceptor P2Y1-promoted phospholipase C activity in turkey erythrocyte membranes; format: functional, cell membranes; method in brief: as §2
P2Y purinoceptor 1 [11] = target: T1, P2Y purinoceptor 1; experiment: Agonist activity by measuring inositol phosphate accumulation in 1321N1 human astrocytoma cells stably expressing human P2Y purinoceptor 1; No effect as either agonist or antagonist at 10 uM; format: functional; method in brief: as §1
P2Y purinoceptor 2 [12] = target: T3, P2Y purinoceptor 2; experiment: Agonist activity by measuring inositol phosphate accumulation in 1321N1 human astrocytoma cells stably expressing human P2Y purinoceptor 2; No effect as either agonist or antagonist at 10 uM; format: functional

P2Y purinoceptor 1 (Meleagris gallopavo, UniProt P49652), sequence (P49652 whole entry): as the sequence (P49652 whole entry) above

SMILES: CSc1nc(N)c2ncn([C@H]3[C@H](O)[C@H](O)[C@@]4(COP(=O)(O)O)C[C@@H]34)c2n1
- EC50 (P2Y purinoceptor 1 [1]): 1190 nM
- EC50 (P2Y purinoceptor 1 [2]): 590 nM
- NE [3]: inactive

SMILES: CNc1nc(Cl)nc2c1ncn2C1C(O)C(O)[C@@]2(COP(=O)(O)OP(=O)(O)OP(=O)(O)O)C[C@@H]12 (stereo not given in full)
- EC50 (P2Y purinoceptor 1 [1]): 6 nM
- EC50 (P2Y purinoceptor 2 [4]): 8400 nM
- EC50 (P2Y purinoceptor 1 [2]): 9 nM

SMILES: Nc1ncnc2c1ncn2[C@@]12C[C@@H]1[C@H](COP(=O)(O)O)[C@H](O)[C@@H]2O
- Activity (Rattus norvegicus): 0%

SMILES: Nc1ncnc2c1ncn2[C@H]1[C@H](O)[C@H](O)[C@@]2(COP(=O)(O)O)C[C@H]12
- NE [5]: inactive
- Activity (Rattus norvegicus): 0.14%

SMILES: Nc1ncnc2c1ncn2[C@@H]1O[C@H](COP(=O)(O)O)[C@@H](O)[C@H]1O
- NE [6]: inactive
- Activity (Rattus norvegicus): 100%

SMILES: Nc1ncnc2c1ncn2[C@@H]1O[C@H](COP(=O)(O)OP(=O)(O)OP(=O)(O)O)[C@@H](O)[C@H]1O [ADENOSINE TRIPHOSPHATE]
- EC50 (P2Y purinoceptor 2 [4]): 85 nM
- NE [7]: inactive
- Activity [8]: 100%
- Activity [9]: 100%

SMILES: CSc1nc(N)c2ncn([C@@H]3O[C@H](COP(=O)(O)O)[C@@H](O)[C@H]3O)c2n1
- % of maximal effect [10]: 15%
- NE [3]: inactive
- NE (P2Y purinoceptor 1 [11]): inactive

SMILES: CNc1ncnc2c1ncn2C1C(O)C(O)[C@@]2(COP(=O)(O)OP(=O)(O)OP(=O)(O)O)C[C@@H]12 (stereo not given in full)
- EC50 (P2Y purinoceptor 1 [1]): 92 nM
- EC50 (P2Y purinoceptor 2 [4]): 197 nM
- EC50 (P2Y purinoceptor 1 [2]): 33 nM

SMILES: Nc1nc(Cl)nc2c1ncn2[C@@H]1O[C@H](COP(=O)(O)OP(=O)(O)OP(=O)(O)O)[C@@H](O)[C@H]1O
- EC50 (P2Y purinoceptor 1 [1]): 720 nM
- EC50 (P2Y purinoceptor 2 [4]): 2300 nM
- EC50 (P2Y purinoceptor 1 [2]): 770 nM

SMILES: C[S+]([O-])c1nc(N)c2ncn(C3O[C@H](COP(=O)(O)O)[C@@H](O)[C@H]3O)c2n1 (stereo not given in full)
- NE [6]: inactive
- NE (P2Y purinoceptor 1 [11]): inactive

SMILES: Nc1ncnc2c1ncn2C1C(O)C(O)[C@@]2(COP(=O)(O)OP(=O)(O)CP(=O)(O)O)C[C@H]12 (stereo not given in full)
- NE (P2Y purinoceptor 2 [12]): inactive
- EC50 (P2Y purinoceptor 1 [1]): 11300 nM
- EC50 (P2Y purinoceptor 1 [2]): 158 nM
- NE [7]: inactive

From ChEMBL document CHEMBL1135410, “Adenine nucleotide analogues locked in a Northern methanocarba conformation: enhanced stability and potency as P2Y(1) receptor agonists” (J Med Chem, 2002)
